Measurements from ChEMBL document CHEMBL5661984, “Allosteric ligands for the pharmacologically dark receptors GPR68 and GPR65” (Nature, 2015).
The source made the active and inactive calls.

Assays:
[1] = Positive allosteric modulator activity at GPR68 E160Q mutant expressed in human HEK293T cells assessed as cAMP production in presence of H+ proton by Split-luciferase based luminescence counter analysis (reference value: 6.83+/-0.09); format: cell-based; conditions: HEK-293T
How it was run: (§1)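 Proton concentration-response of GPR68 (wild type or E160A/K/Q, R189L/M, H269F mutants) in transiently transfected HEK293-T cells. Read-out: GloSensor cAMP, with luciferin loading 90 min at 37°C at pH 8.4. Run with and without increasing modulator concentrations; 20 min at room temperature before luminescence. Proton KA fixed to the proton EC50 without modulator. KB, τA, α, β fitted globally with an operational allosteric model. n=4.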

[2] = target: G-protein coupled receptor 68 (Homo sapiens, UniProt Q15743); test: Positive allosteric modulator activity at HA-tagged GPR68 expressed in human HEK293T cells assessed as activation of PKA at pH 7.4 by immunoblotting analysis; format: cell-based; conditions: filed as positive allosteric modulator
How it was run: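 HEK293 cells stably expressing N-terminal HA-tagged human GPR68 (vector-only line as control), selected with 250 μg/ml G418. Confluent cells were switched to Hams-F12 at pH 8.0 or 7.4 for 1 h, then given vehicle or 50 μM compound for 10 min. Lysate immunoblots were probed for HA, total VASP, p-p42/p44 and β-actin, read with infrared-fluorophore secondaries.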

[3] = Positive allosteric modulator activity at GPR68 E160K mutant transfected in human HEK293T cells assessed as proton-mediated calcium release at 10 uM incubated for 10 mins by Fluo-4 Direct calcium dye based FLIPR assay (reference value: 1.38 +/- 0.01 %); conditions: HEK-293T, condition central nervous system disease
[4] = Positive allosteric modulator activity at GPR68 H269F mutant transfected in human HEK293T cells assessed as proton-mediated calcium release at 10 uM incubated for 10 mins by Fluo-4 Direct calcium dye based FLIPR assay (reference value: 6.44 +/- 0.02); format: cell-based; conditions: HEK-293T
[5] = Positive allosteric modulator activity at GPR68 R189M mutant transfected in human HEK293T cells assessed as proton-mediated calcium release at 10 uM incubated for 10 mins by Fluo-4 Direct calcium dye based FLIPR assay (reference value: 1.43 +/- 0.01 %); conditions: HEK-293T, condition central nervous system disease
Mus musculus [6] = species: Mus musculus; test: […] activity against GPR68 knockout C57BL/6 mouse assessed as contextual memory retrieval; format: functional, organism-based
How it was run: (§2)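 Fear conditioning in wild-type and GPR68 KO C57BL/6J congenic mice. Training was 8 min: 3 pairings of a 30-s, 90 dB, 5 kHz tone with a 2-s, 0.6 mA foot shock. Context freezing scored at 24 h over 5 min; cue test at 48 h over 6 min. Freezing defined as no movement for 0.5 s. Compound 10 mg/kg in 10% Tween 80 or saline, 30 min before training. n=6–8 per group. Two-way ANOVA with Bonferroni post-hoc test.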

[7] = Toxicity in C57BL/6 mouse assessed as decreased contextual memory retrieval; conditions: in vivo; how it was run: as §2
Mus musculus [8] = species: Mus musculus; test: Antipsychotic activity against GPR68 knockout C57BL/6 mouse assessed as cued memory retrieval by Morris water maze test; format: functional, organism-based
[9] = Positive allosteric modulator activity at GPR68 E160A mutant expressed in human HEK293T cells assessed as cAMP production in presence of H+ proton by Split-luciferase based luminescence counter analysis (reference value: 7.34+/-0.05); format: cell-based; conditions: HEK-293T; how it was run: as §1
[10] = Positive allosteric modulator activity at GPR68 R189M mutant expressed in human HEK293T cells assessed as cAMP production in presence of H+ proton by Split-luciferase based luminescence counter analysis (reference value: 6.71+/-0.03); format: cell-based; conditions: HEK-293T; how it was run: as §1
[11] = Positive allosteric modulator activity at GPR68 H269F mutant expressed in human HEK293T cells assessed as cAMP production in presence of H+ proton by Split-luciferase based luminescence counter analysis (reference value: 5.75+/-0.03); format: cell-based; conditions: HEK-293T; how it was run: as §1
[12] = target: C-X-C chemokine receptor type 4 (Homo sapiens) (UniProt P61073); test: Agonist activity against CXCR4 receptor (unknown origin) transfected in human HEK293T cells at 10 uM incubated for 15 mins in presence of CXCL12 by luminescence counter analysis; format: functional, cell-based
How it was run: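 HEK293-T cells transiently transfected with CXCR4 and the GloSensor cAMP reporter, plated in DMEM with 1% dialyzed FBS. Test compound at 10 μM in 20 mM HEPES/HBSS, pH 7.4, 15 min at room temperature. Agonist mode: luciferin (4 mM final) plus 200 nM isoproterenol added, 20 min. Antagonist mode: compound 10 min, then reference agonist at EC80 for 10 min, then luciferin/isoproterenol. Luminescence read. CXCL12 (1 or 3 μM) is the agonist control and AMD3100 (10 μM) the antagonist control. n=2.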

Adenosine receptor A2a = Adenosine receptor A2a (Homo sapiens, UniProt P29274); test: Antagonist activity against A2A adenosine receptor (unknown origin) transfected in human HEK293T cells assessed as inhibition constant […] by luminescence counter analysis; format: functional, cell-based
[13] = Positive allosteric modulator activity at GPR68 R189L mutant expressed in human HEK293T cells assessed as cAMP production in presence of H+ proton by Split-luciferase based luminescence counter analysis (reference value: 7.20+/-0.03); format: cell-based; conditions: HEK-293T; how it was run: as §1
[14] = Binding affinity to GPR68 E160A mutant expressed in human HEK293T cells assessed as cAMP production in presence of H+ proton by Split-luciferase based luminescence counter analysis; conditions: condition central nervous system disease; how it was run: as §1

Sequence of Adenosine receptor A2a (P29274 whole entry): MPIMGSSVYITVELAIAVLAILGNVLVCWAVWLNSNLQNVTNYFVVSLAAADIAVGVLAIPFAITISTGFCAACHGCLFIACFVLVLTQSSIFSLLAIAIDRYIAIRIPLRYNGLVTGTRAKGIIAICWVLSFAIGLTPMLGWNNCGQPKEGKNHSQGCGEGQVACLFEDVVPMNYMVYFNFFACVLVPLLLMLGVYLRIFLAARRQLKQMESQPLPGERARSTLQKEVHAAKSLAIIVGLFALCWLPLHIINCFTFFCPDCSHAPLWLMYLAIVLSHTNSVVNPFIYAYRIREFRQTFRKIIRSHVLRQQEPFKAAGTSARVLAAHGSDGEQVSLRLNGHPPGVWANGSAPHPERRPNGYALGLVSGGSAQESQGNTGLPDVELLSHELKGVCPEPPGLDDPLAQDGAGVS
Sequence of G-protein coupled receptor 68 (Q15743 whole entry): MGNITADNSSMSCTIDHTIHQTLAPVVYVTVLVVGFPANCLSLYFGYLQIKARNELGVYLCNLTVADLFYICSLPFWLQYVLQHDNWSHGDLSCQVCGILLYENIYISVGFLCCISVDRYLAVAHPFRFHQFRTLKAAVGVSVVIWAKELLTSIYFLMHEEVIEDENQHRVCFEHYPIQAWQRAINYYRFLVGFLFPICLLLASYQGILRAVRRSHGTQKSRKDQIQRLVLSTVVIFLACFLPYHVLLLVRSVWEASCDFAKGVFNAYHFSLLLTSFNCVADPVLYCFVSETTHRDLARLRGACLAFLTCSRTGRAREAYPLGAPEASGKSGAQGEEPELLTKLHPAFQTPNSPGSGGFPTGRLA
Sequence of C-X-C chemokine receptor type 4 (Homo sapiens) (P61073 whole entry): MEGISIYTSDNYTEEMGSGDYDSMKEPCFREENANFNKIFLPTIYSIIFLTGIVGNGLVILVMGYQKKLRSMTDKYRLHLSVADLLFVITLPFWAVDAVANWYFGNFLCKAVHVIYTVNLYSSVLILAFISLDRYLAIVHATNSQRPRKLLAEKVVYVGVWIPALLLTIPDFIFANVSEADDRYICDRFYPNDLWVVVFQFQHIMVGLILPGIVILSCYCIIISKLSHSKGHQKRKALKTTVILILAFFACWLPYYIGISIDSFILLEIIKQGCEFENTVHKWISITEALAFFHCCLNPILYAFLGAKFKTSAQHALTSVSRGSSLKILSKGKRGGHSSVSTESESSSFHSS

For `Nc1nc(NCc2ccccc2)nc(-c2ccccc2CO)n1` [Ogerin], the EC50 [1] was 26.9 nM, the Activity [2] was “Active” and the Emax at 10 µM [3] was 1.12%. The EC50 [4] was 145 nM, the Emax at 10 µM [5] was 1.36% and the Activity (Mus musculus [6]) was “inactive”. For the same compound, the Activity [7] was “Toxic”, the Activity (Mus musculus [8]) was “inactive” and the EC50 [9] was 11.7 nM. For the same compound, the EC50 [10] was 191 nM, the EC50 [11] was 398 nM and the Activity [12] was “inactive”. The Ki (Adenosine receptor A2a) was 220 nM, the EC50 [13] was 43.7 nM and the pKb [14] was 4.67.
